Holding throughout (assay type): functional
The test system of assay [1] is Rattus norvegicus. Briefly: Heart uptake in percent injected dose/gram (range) was determined in female fischer rat after 1251-labelled compound complexed with bovine serum albumin was injected intravenously after 5 minutes. In short, it runs like this:
(§1)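 Female Fischer 344 rats, 10–12 weeks old (170–200 g), fed and watered ad libitum. ¹²⁵I-labeled fatty acid in 0.5 mL absolute ethanol added dropwise to stirred 6% bovine serum albumin at 40 °C (final ethanol 10%), 0.22-μm filtered, given into a lateral tail vein under ether anesthesia. At set times: ether anesthesia, cervical fracture, organs excised, rinsed, blotted, weighed and gamma counted. Values are % injected dose/g, 3–4 rats per time point.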

The test system of assay [2] is Rattus norvegicus. Briefly: Heart uptake in percent injected dose/gram (range) was determined in female fischer rat after 1251-labelled compound complexed with bovine serum albumin was injected intravenously after 60 minutes. In a few lines: as §1
Assay [3] concerns Rattus norvegicus. Briefly: Heart uptake in percent injected dose/gram (range) was determined in female fischer rat after 1251-labelled compound complexed with bovine serum albumin was injected intravenously after 4 hours. In short, it runs like this: as §1
The test system of assay [4] is Rattus norvegicus. Briefly: Heart uptake in percent injected dose/gram (range) was determined in female fischer rat after 1251-labelled compound complexed with bovine serum albumin was injected intravenously after 30 minutes. In short, it runs like this:
as §1

Assay [5] concerns Rattus norvegicus. Description: Kidneys uptake in percent injected dose/gram (range) was determined in female fischer rat after 1251-labelled compound complexed with bovine serum albumin was injected intravenously after 30 minutes. In short, it runs like this:
as §1

The test system of assay [6] is Rattus norvegicus. Briefly: Kidneys uptake in percent injected dose/gram (range) was determined in female fischer rat after 1251-labelled compound complexed with bovine serum albumin was injected intravenously after 4 hours. In short, it runs like this: as §1
Assay [7] has as its system Rattus norvegicus. Briefly: Lungs uptake in percent injected dose/gram (range) was determined in female fischer rat after 1251-labelled compound complexed with bovine serum albumin was injected intravenously after 5 minutes. In a few lines:
as §1

Assay [8] has as its system Rattus norvegicus. Description: Lungs uptake in percent injected dose/gram (range) was determined in female fischer rat after 1251-labelled compound complexed with bovine serum albumin was injected intravenously after 60 minutes. In short, it runs like this: as §1
For assay [9], the system named is Rattus norvegicus. Briefly: Blood uptake in percent injected dose/gram (range) was determined in female fischer rat after 1251-labelled compound complexed with bovine serum albumin was injected intravenously after 30 minutes. In a few lines: as §1
The subject of assay [10] is Rattus norvegicus. Description: Blood uptake in percent injected dose/gram (range) was determined in female fischer rat after 1251-labelled compound complexed with bovine serum albumin was injected intravenously after 4 hours. In short, it runs like this: as §1
Assay [11] has as its system Rattus norvegicus. Briefly: Lungs uptake in percent injected dose/gram (range) was determined in female fischer rat after 1251-labelled compound complexed with bovine serum albumin was injected intravenously after 4 hours. In a few lines:
as §1

The test system of assay [12] is Rattus norvegicus. Description: Blood uptake in percent injected dose/gram (range) was determined in female fischer rat after 1251-labelled compound complexed with bovine serum albumin was injected intravenously after 5 minutes. In a few lines:
as §1

Assay [13] relates to Rattus norvegicus. Description: Blood uptake in percent injected dose/gram (range) was determined in female fischer rat after 1251-labelled compound complexed with bovine serum albumin was injected intravenously after 60 minutes. In a few lines:
as §1

Assay [14] deals with Rattus norvegicus. Briefly: Thyroid uptake in percent injected dose/gram (range) was determined in female fischer rat after 1251-labelled compound complexed with bovine serum albumin was injected intravenously after 30 minutes. In short, it runs like this: as §1
Assay [15] deals with Rattus norvegicus. Briefly: Thyroid uptake in percent injected dose/gram (range) was determined in female fischer rat after 1251-labelled compound complexed with bovine serum albumin was injected intravenously after 4 hours. In a few lines:
as §1

Assay [16] concerns Rattus norvegicus. Description: Thyroid uptake in percent injected dose/gram (range) was determined in female fischer rat after 1251-labelled compound complexed with bovine serum albumin was injected intravenously after 5 minutes. In a few lines:
as §1

In assay [17] the test system is Rattus norvegicus. Briefly: Thyroid uptake in percent injected dose/gram (range) was determined in female fischer rat after 1251-labelled compound complexed with bovine serum albumin was injected intravenously after 60 min. In short, it runs like this:
as §1

Assay [18] relates to Rattus norvegicus. Briefly: Kidneys uptake in percent injected dose/gram (range) was determined in female fischer rat after 1251-labelled compound complexed with bovine serum albumin was injected intravenously after 5 minutes. In short, it runs like this:
as §1

The subject of assay [19] is Rattus norvegicus. Briefly: Kidneys uptake in percent injected dose/gram (range) was determined in female fischer rat after 1251-labelled compound complexed with bovine serum albumin was injected intravenously after 60 minutes. In a few lines: as §1
The test system of assay [20] is Rattus norvegicus. Description: Liver uptake in percent injected dose/gram (range) was determined in female fischer rat after 1251-labelled compound complexed with bovine serum albumin was injected intravenously after 30 minutes. In short, it runs like this: as §1
Assay [21] concerns Rattus norvegicus. Briefly: Liver uptake in percent injected dose/gram (range) was determined in female fischer rat after 1251-labelled compound complexed with bovine serum albumin was injected intravenously after 4 hours. In short, it runs like this: as §1
The subject of assay [22] is Rattus norvegicus. Briefly: Liver uptake in percent injected dose/gram (range) was determined in female fischer rat after 1251-labelled compound complexed with bovine serum albumin was injected intravenously after 5 minutes. In a few lines: as §1
Assay [23] concerns Rattus norvegicus. Briefly: Liver uptake in percent injected dose/gram (range) was determined in female fischer rat after 1251-labelled compound complexed with bovine serum albumin was injected intravenously after 60 min. In short, it runs like this:
as §1

Assay [24] relates to Rattus norvegicus. Description: Lungs uptake in percent injected dose/gram (range) was determined in female fischer rat after 1251-labelled compound complexed with bovine serum albumin was injected intravenously after 30 minutes. In a few lines: as §1
For assay [25], the system named is Rattus norvegicus. Description: Thyroid uptake in percent injected dose/gram (range) was determined in female fischer rat after 1251-labelled compound complexed with bovine serum albumin was injected intravenously after 60 minutes. In short, it runs like this:
as §1

In assay [26] the test system is Rattus norvegicus. Briefly: Heart uptake in percent injected dose/gram (range) was determined in female fischer rat after 1251-labelled compound complexed with bovine serum albumin was injected intravenously after 5 hours. In a few lines: as §1
Assay [27] has as its system Rattus norvegicus. Briefly: Lungs uptake in percent injected dose/gram (range) was determined in female fischer rat after 1251-labelled compound complexed with bovine serum albumin was injected intravenously after 5 hours. In short, it runs like this: as §1
Assay [28] has as its system Rattus norvegicus. Description: Blood uptake in percent injected dose/gram (range) was determined in female fischer rat after 1251-labelled compound complexed with bovine serum albumin was injected intravenously after 5 hours. In a few lines:
as §1

Assay [29] has as its system Rattus norvegicus. Briefly: Thyroid uptake in percent injected dose/gram (range) was determined in female fischer rat after 1251-labelled compound complexed with bovine serum albumin was injected intravenously after 5 hours. In short, it runs like this: as §1
The subject of assay [30] is Rattus norvegicus. Briefly: Kidneys uptake in percent injected dose/gram (range) was determined in female fischer rat after 1251-labelled compound complexed with bovine serum albumin was injected intravenously after 5 hours. In short, it runs like this: as §1
In assay [31] the test system is Rattus norvegicus. Description: Liver uptake in percent injected dose/gram (range) was determined in female fischer rat after 1251-labelled compound complexed with bovine serum albumin was injected intravenously after 5 hours. In short, it runs like this: as §1

Each structure is given as a SMILES string.

Take `CC(CCCCCCCCCCCCc1ccc(I)cc1)CC(=O)O` (racemic) [IODOFILTIC ACID]: the Activity in the assay with Rattus norvegicus [1] stood at 4.62%; with Rattus norvegicus [2], 4.26%; in the assay with Rattus norvegicus [3] it was 2.27%; in the assay with Rattus norvegicus [4], 3.63%; in the assay on Rattus norvegicus [5] it was 1.71%; in the assay on Rattus norvegicus [6], 1.49%. For the same compound, the Activity in the assay on Rattus norvegicus [7] is listed as 1.45%; with Rattus norvegicus [8], 1.21%; in the assay with Rattus norvegicus [9], 1.6%; in the assay on Rattus norvegicus [10], 1.13%; with Rattus norvegicus [11], 0.91%; with Rattus norvegicus [12], 0.71%. In addition, the Activity with Rattus norvegicus [13] was found to be 1.7%; with Rattus norvegicus [14], 9.26%; with Rattus norvegicus [15] it was 9.69%; with Rattus norvegicus [16] it was 6.78%; with Rattus norvegicus [17] it was 10.66%; in the assay on Rattus norvegicus [18] it was 1.08%. Also, the Activity is 2.14% in the assay on Rattus norvegicus [19]; 3.66% in the assay with Rattus norvegicus [20]; 0.95% with Rattus norvegicus [21]; 8.32% in the assay with Rattus norvegicus [22]; 1.92% in the assay on Rattus norvegicus [23]; 1.15% with Rattus norvegicus [24].
As to `O=C(O)CCCCCCCCCCCCCc1ccc(I)cc1`, the Activity is reported as 2.72% with Rattus norvegicus [1]; 1.78% in the assay with Rattus norvegicus [2]; 1.55% with Rattus norvegicus [7]; 1.39% in the assay on Rattus norvegicus [8]; 1.58% in the assay on Rattus norvegicus [12]; 1.48% in the assay with Rattus norvegicus [13]. Further, the Activity was found to be 1.64% in the assay with Rattus norvegicus [16]; 2.56% in the assay with Rattus norvegicus [25]; 1.64% in the assay on Rattus norvegicus [18]; 1.94% with Rattus norvegicus [19]; 4.82% in the assay with Rattus norvegicus [22]; 2.04% in the assay with Rattus norvegicus [23].
For the compound `CC(CCCCCCCCCCCCc1ccc(I)cc1)C(=O)O` (racemic), the Activity with Rattus norvegicus [1] is given as 1.71%; in the assay on Rattus norvegicus [2] it was 1.52%; in the assay on Rattus norvegicus [26], 0.59%; in the assay with Rattus norvegicus [4], 1.58%; in the assay with Rattus norvegicus [5], 1.95%; with Rattus norvegicus [27], 0.77%. The Activity came to 1.13% in the assay on Rattus norvegicus [7]; 1.13% in the assay on Rattus norvegicus [8]; 1.83% in the assay on Rattus norvegicus [9]; 1.07% in the assay on Rattus norvegicus [28]; 1.8% in the assay on Rattus norvegicus [12]; 1.64% in the assay with Rattus norvegicus [13]. The Activity with Rattus norvegicus [14] turned out to be 5.3%; in the assay with Rattus norvegicus [29] it was 13.95%; in the assay with Rattus norvegicus [16], 7.56%; in the assay with Rattus norvegicus [25] it was 11.5%; in the assay with Rattus norvegicus [30], 1.36%; in the assay with Rattus norvegicus [18] it was 1.68%. The Activity is 1.85% with Rattus norvegicus [19]; 3.85% in the assay on Rattus norvegicus [20]; 1.52% with Rattus norvegicus [31]; 7.61% in the assay on Rattus norvegicus [22]; 2.94% with Rattus norvegicus [23]; 1.03% in the assay on Rattus norvegicus [24].
Regarding `O=C(O)CCCCCCCCCCCCCCc1ccc(I)cc1` [IOCANLIDIC ACID], the Activity in the assay with Rattus norvegicus [1] is listed as 2.98%; with Rattus norvegicus [2] it was 2.34%; in the assay with Rattus norvegicus [3], 0.93%; in the assay with Rattus norvegicus [4], 2.67%; in the assay with Rattus norvegicus [5], 1.08%; in the assay with Rattus norvegicus [6] it was 0.88%. The Activity with Rattus norvegicus [7] was found to be 1.26%; in the assay on Rattus norvegicus [8] it was 1.29%; with Rattus norvegicus [9], 1.5%; in the assay on Rattus norvegicus [10], 0.7%; in the assay on Rattus norvegicus [11], 0.97%; in the assay with Rattus norvegicus [12], 0.91%. Further, the Activity in the assay on Rattus norvegicus [13] is on record as 1.32%; in the assay with Rattus norvegicus [14], 10.28%; in the assay on Rattus norvegicus [15], 8.54%; with Rattus norvegicus [16], 7.08%; in the assay with Rattus norvegicus [25], 7.37%; with Rattus norvegicus [18], 0.84%. In addition, the Activity in the assay on Rattus norvegicus [19] worked out at 1.05%; in the assay on Rattus norvegicus [20], 5.31%; in the assay on Rattus norvegicus [21] it was 1.72%; in the assay with Rattus norvegicus [22] it was 6.69%; with Rattus norvegicus [23] it was 3.76%; in the assay on Rattus norvegicus [24], 1.36%.

The record behind these values is ChEMBL document CHEMBL1122592, “Synthesis and evaluation of radioiodinated terminal p-iodophenyl-substituted alpha- and beta-methyl-branched fatty acids” (1984).
